According to ChEMBL document CHEMBL4028907, “Semisynthesis and Biological Evaluation of Xanthone Amphiphilics as Selective, Highly Potent Antifungal Agents to Combat Fungal Resistance” (J Med Chem, 2017):
Converted amounts (≈) assume the structure as drawn. The source made the active and inactive calls. The rule behind the calls is not given here.

Assays:
[1] = tested on: Fusarium solani; test: Antifungal activity against Fusarium solani MYA3636 after 48 hrs by two fold serial dilution method; type: functional; details: MYA3636, 48 h
How it was run: (§1)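 Moulds grown on potato dextrose agar, 30 °C, 4 days; inoculum adjusted to about 5×10^3 CFU/mL. Two-fold serial dilutions in RPMI-1640 broth, 100 to 0.78 μg/mL final, mixed with equal volume of cell suspension; incubated 30 °C, 48 h. MIC = lowest concentration inhibiting growth, judged visually and by OD530.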

[2] = Selectivity index, ratio of HC50 for New Zealand white rabbit RBC to MIC for Candida albicans ATCC 10231
[3] = tested on: Candida albicans; test: Antifungal activity against Candida albicans ATCC90028 after 24 hrs by two fold serial dilution method; type: functional; details: ATCC90028, 24 h
How it was run: (§2)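 Candida grown on Sabouraud dextrose agar at 35 °C for 24 h, adjusted to ~5×10^3 CFU/mL. Two-fold dilutions from 100 to 0.78 μg/mL in Sabouraud dextrose broth, incubated at 35 °C for 24 h. MIC is the lowest concentration inhibiting growth by eye and by OD600. CLSI-based with minor modifications.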

[4] = tested on: Aspergillus flavus; test: Antifungal activity against Aspergillus flavus TCC MYA3631 after 48 hrs by two fold serial dilution method; type: functional; details: TCC MYA3631, 48 h; how it was run: as §1
[5] = tested on: Candida albicans; test: Antifungal activity against drug resistant Candida albicans DF2672R after 24 hrs by two fold serial dilution method; type: functional; how it was run: as §2
[6] = tested on: Candida albicans; test: Antifungal activity against Candida albicans ATCC24433 after 24 hrs by two fold serial dilution method; type: functional; details: ATCC24433, 24 h; how it was run: as §2
[7] = tested on: Candida albicans; test: Antifungal activity against Candida albicans DF1976R after 24 hrs by two fold serial dilution method; type: functional; how it was run: as §2
[8] = tested on: Fusarium solani; test: Antifungal activity against Fusarium solani 52628 after 48 hrs by two fold serial dilution method; type: functional; details: Fusarium solani, 52628, 48 h; how it was run: as §1
[9] = tested on: Fusarium solani; test: Antifungal activity against Fusarium solani 46492 after 48 hrs by two fold serial dilution method; type: functional; details: Fusarium solani, 46492, 48 h; how it was run: as §1
[10] = tested on: Candida albicans; test: Antifungal activity against drug resistant Candida albicans DF2672R infected C57BL6 mouse cornea at 5% administered topically for every 20 mins during the first hour and every 1 hr during the next 6 hrs by serial dilution method; type: functional
How it was run: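 C57BL6 mice aged 7–8 weeks (19–23 g), immunosuppressed with cyclophosphamide 100 mg/kg ip at 4 days and 1 day before infection and on day 1 after. Left cornea scratched under xylazine/ketamine, then 20 μL of ~5×10^7 CFU/mL yeast in PBS applied. Treatment started 1 day later; PBS served as control; four mice per group. Corneal fungal load counted by serial dilution plating on SDA.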

[11] = tested on: Fusarium oxysporum; test: Antifungal activity against Fusarium oxysporum 64530 after 48 hrs by two fold serial dilution method; type: functional; details: Fusarium oxysporum, 64530, 48 h; how it was run: as §1
[12] = tested on: Fusarium oxysporum; test: Antifungal activity against Fusarium oxysporum MYA3461 after 48 hrs by two fold serial dilution method; type: functional; details: MYA3461, 48 h; how it was run: as §1
[13] = tested on: Candida albicans; test: Antifungal activity against Candida albicans ATCC11651 after 24 hrs by two fold serial dilution method; type: functional; details: ATCC11651, 24 h; how it was run: as §2
[14] = tested on: Aspergillus brasiliensis; test: Antifungal activity against Aspergillus brasiliensis TCC16404 after 48 hrs by two fold serial dilution method; type: functional; details: TCC16404, 48 h; how it was run: as §1
[15] = tested on: Aspergillus fumigatus; test: Antifungal activity against Aspergillus fumigatus TCC MYA3626 after 48 hrs by two fold serial dilution method; type: functional; details: TCC MYA3626, 48 h; how it was run: as §1
[16] = tested on: Fusarium solani; test: Antifungal activity against Fusarium solani 62877 after 48 hrs by two fold serial dilution method; type: functional; details: Fusarium solani, 62877, 48 h; how it was run: as §1
[17] = tested on: Candida albicans; test: Antifungal activity against Candida albicans ATCC 10231 after 24 hrs by two fold serial dilution method; type: functional; details: ATCC 10231, 24 h; how it was run: as §2
[18] = tested on: Aspergillus fumigatus; test: Antifungal activity against Aspergillus fumigatus TCC 90906 after 48 hrs by two fold serial dilution method; type: functional; details: TCC 90906, 48 h; how it was run: as §1
[19] = tested on: Aspergillus flavus; test: Antifungal activity against Aspergillus flavus TCC 204304 after 48 hrs by two fold serial dilution method; type: functional; details: TCC 204304, 48 h; how it was run: as §1
[20] = tested on: Candida albicans; test: Fungicidal activity against drug resistant Candida albicans DF2672R at 8 times MIC after 24 hrs by time kill assay relative to control; type: functional
How it was run: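 Cells at 10^5–10^6 CFU/mL exposed to 1×, 2×, 4× or 8× MIC at 35 °C. Samples taken at 0.5, 1, 2, 4, 8 and 24 h, serially diluted in PBS and plated on SDA. CFU counted after 24 h at 35 °C; biological replicates.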

Structure (SMILES): C[C@@H]1C/C=C/C=C/C=C/C=C/[C@H](O[C@@H]2O[C@H](C)[C@@H](O)[C@H](N)[C@@H]2O)C[C@@H]2O[C@](O)(C[C@@H](O)C[C@H]3O[C@@H]3/C=C/C(=O)O1)C[C@H](O)[C@H]2C(=O)O [NATAMYCIN]
- MIC [1]: 6.25 µg/mL (≈ 9.39 µM)
- Selectivity Index [2]: 18.1
- MIC [3]: 6.25 µg/mL (≈ 9.39 µM)
- MIC [4]: > 50 µg/mL
- MIC [5]: 6.25 µg/mL (≈ 9.39 µM)
- MIC [6]: 6.25 µg/mL (≈ 9.39 µM)
- MIC [7]: 6.25 µg/mL (≈ 9.39 µM)
- MIC [8]: 6.25 µg/mL (≈ 9.39 µM)
- MIC [9]: 6.25 µg/mL (≈ 9.39 µM)
- Activity [10]: Active
- MIC [11]: 6.25 µg/mL (≈ 9.39 µM)
- MIC [12]: 3.13 µg/mL (≈ 4.7 µM)
- MIC [13]: 6.25 µg/mL (≈ 9.39 µM)
- MIC [14]: 6.25 µg/mL (≈ 9.39 µM)
- MIC [15]: 6.25 µg/mL (≈ 9.39 µM)
- MIC [16]: 25 µg/mL (≈ 37.6 µM)
- MIC [17]: 6.25 µg/mL (≈ 9.39 µM)
- MIC [18]: 6.25 µg/mL (≈ 9.39 µM)
- MIC [19]: > 50 µg/mL
- Activity [20]: 99.9%
